# Assay results published in ChEMBL document CHEMBL1125422, “Low molecular weight proteins as carriers for renal drug targeting. Preparation of drug-protein conjugates and drug-spacer derivatives and their catabolism in renal cortex homogenates and lysosomal lysates” (J Med Chem, 1992).
# Where “and” joins values, the source holds several entries; their conditions need not be identical. Equal values may be shown once. Square brackets hold non-standard residues; d marks the D form. Peptide text beside a SMILES is read from it. * marks the point of attachment. ξ: configuration not given here. βNA = c1ccc2cc(N*)ccc2c1; Cbz = O=C(OCc1ccccc1)*; ξP = O=C(O)C1CCCN1
# Legend:
# Rattus norvegicus [1] = species on record: Rattus norvegicus; assay: (§1) Lysozyme-conjugated prodrugs: in vitro stability at pH 5; format: functional
# In short: (§2)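 Conjugate incubated 24 h in pH 5.0 buffer, pH 7.4 buffer, or plasma buffered at pH 7.4. Samples were deproteinized with ACN, MeOH or 2 N HCl, centrifuged, and analyzed by RP-HPLC against an internal standard. Release is % parent drug = parent/(parent + derivative) from IS-normalized peak-area ratios, mean of at least two separate incubations.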
# Rattus norvegicus [2] = species on record: Rattus norvegicus; assay: (§3) Lysozyme-conjugated prodrugs: in vitro stability at pH 7.4; format: functional; in short: as §2
# Rattus norvegicus [3] = species on record: Rattus norvegicus; assay: as §1; format: ADME; in short: as §2
# Rattus norvegicus [4] = species on record: Rattus norvegicus; assay: as §3; format: functional; in short: as §2; remark: listed apart in the source
# Rattus norvegicus [5] = species on record: Rattus norvegicus; assay: as §3; format: functional; in short: as §2; remark: listed apart in the source
# Rattus norvegicus [6] = species on record: Rattus norvegicus; assay: as §1; format: functional; in short: as §2; remark: listed apart in the source
# Rattus norvegicus [7] = species on record: Rattus norvegicus; assay: as §3; format: functional; in short: as §2; remark: listed apart in the source
Compound,Drug release (Rattus norvegicus [1]) [%],Drug release (Rattus norvegicus [2]) [%],Drug release (Rattus norvegicus [3]),Drug release (Rattus norvegicus [4]),Drug release (Rattus norvegicus [5]) [%],Drug release (Rattus norvegicus [6]) [%],Drug release (Rattus norvegicus [7]) [%]
COc1ccc2cc(C(C)C(=O)N[C@H](C(=O)O)C(C)C)ccc2c1 (stereo partly specified),0,0,0%,0%,,,
O=C(N[C@@H](Cc1ccccc1)C(=O)O)c1ccccc1,0,0,0%,0%,,,
CC(C)C[C@H](N)C(=O)Nc1ccc2ccccc2c1,100,100,0%,0%,100,100,
COc1ccc2c(c1)c(CC(=O)NCC(=O)O)c(C)n2C(=O)c1ccc(Cl)cc1,0,0,0%,0%,,,
COc1ccc2cc(C(C)C(=O)N[C@@H](Cc3ccccc3)C(=O)O)ccc2c1 (stereo partly specified),0,0,0%,0%,,,
COc1ccc2cc(C(C)C(=O)NC(Cc3ccc(O)cc3)C(=O)O)ccc2c1 (stereo unspecified),<1,<1,< 1%,<1%,<1,<1,<1
C[C@@H](NC(=O)C(Cc1ccccc1)NC(=O)OCc1ccccc1)C(=O)O (stereo partly specified),100,100,0%,0%,100,100,
COc1ccc2c(c1)c(CC(=O)N[C@@H](Cc1ccc(O)cc1)C(=O)O)c(C)n2C(=O)c1ccc(Cl)cc1,0,0,0%,0%,,,
COc1ccc2cc(C(C)C(=O)N[C@@H](Cc3ccc(O)cc3)C(=O)NCC(=O)NCC(=O)O)ccc2c1 (stereo in doubt; 1e),<1,<1,< 1%,<1%,<1,<1,<1
COc1ccc2cc(C(C)C(=O)O[C@@H](C)C(=O)O)ccc2c1 (stereo in doubt),2,,1.1%,6.9%,,2,6.8
COc1ccc2cc(C(C)C(=O)N[C@@H](CCCN=C(N)N)C(=O)O)ccc2c1 (stereo partly specified),0,0,0%,0%,,,
O=C(N[C@@H](Cc1ccccc1)C(=O)O)C1CCCN1C(=O)OCc1ccccc1 (stereo partly specified) (Cbz-[ξP]-Phe-OH),100,100,0%,0%,100,100,
CC(C)C[C@H](N)C(=O)Nc1nc(N)c2nc(-c3ccccc3)c(N)nc2n1,<5,<5,0%,0%,,,
COc1ccc2cc(C(C)C(=O)N[C@@H](CC(C)C)C(=O)NCC(=O)NCC(=O)O)ccc2c1 (stereo in doubt; 1c),<1,<1,< 1%,<1%,<1,<1,<1
COc1ccc2cc(C(C)C(=O)NCCCC[C@H](N)C(=O)O)ccc2c1 (stereo partly specified),0,0,0%,0%,0,0,0
COc1ccc2cc(C(C)C(=O)O[C@@H](C)C(=O)O)ccc2c1 (stereo in doubt; 1r),100,15,0.6%,1.4%,3,100,13
CC(C)C[C@H](N)C(=O)Nc1nc2nc(N)nc(N)c2nc1-c1ccccc1,<5,<5,0%,0%,,,
COc1ccc2cc(C(C)C(=O)N[C@@H](Cc3ccc(O)cc3)C(=O)O)ccc2c1 (stereo partly specified),0,0,0%,0%,,,
COc1ccc2cc(C(C)C(=O)OCC(=O)O)ccc2c1 (stereo unspecified),81,8,1%,2%,5,45,8
CC(C)C[C@H](NC(=O)c1ccccc1)C(=O)O,0,0,0%,0%,,,
COc1ccc2c(c1)c(CC(=O)N[C@@H](Cc1c[nH]c3ccccc13)C(=O)O)c(C)n2C(=O)c1ccc(Cl)cc1,0,0,0%,0%,,,

Compound,Drug release (Rattus norvegicus [1]) [%],Drug release (Rattus norvegicus [2]) [%],Drug release (Rattus norvegicus [3]),Drug release (Rattus norvegicus [4]),Drug release (Rattus norvegicus [5]) [%],Drug release (Rattus norvegicus [6]) [%],Drug release (Rattus norvegicus [7]) [%]
C[C@H](NC(=O)OCc1ccccc1)C(=O)N1CCC[C@H]1C(=O)N[C@@H](Cc1ccccc1)C(=O)O (Cbz-Ala-Pro-Phe-OH),0,96,0%,0%,,,
N=C(N)NCCC[C@H](NC(=O)c1ccccc1)C(=O)O,0,0,0%,0%,,,
O=C(O)CNC(=O)c1ccccc1 [HIPPURIC ACID],0,0,0%,0%,,,
Cc1cc(NS(=O)(=O)c2ccc(NC(=O)CC3=CC(=O)OC3=O)cc2)no1,84,8,100% and 80%,15% and 7%,8,84,7
COc1ccc2c(c1)c(CC(=O)N[C@@H](Cc1ccccc1)C(=O)O)c(C)n2C(=O)c1ccc(Cl)cc1,0,0,0%,0%,,,
COc1ccc2cc(C(C)C(=O)NCC(=O)O)ccc2c1 (stereo unspecified),0,0,0%,0%,,,
CC(C)C[C@H](N)C(=O)Nc1nc(N)nc2nc(N)c(-c3ccccc3)nc12,0,0,0%,0%,,,
O=C(O)CC[C@H](NC(=O)c1ccccc1)C(=O)O,0,0,0%,0%,,,
COc1ccc2c(c1)c(CC(=O)N[C@@H](CC(C)C)C(=O)O)c(C)n2C(=O)c1ccc(Cl)cc1,0,0,0%,0%,,,
O=C(N[C@@H](Cc1c[nH]c2ccccc12)C(=O)O)c1ccccc1,0,0,0%,0%,,,
COc1ccc2c(c1)c(CC(=O)N[C@@H](CCC(=O)O)C(=O)O)c(C)n2C(=O)c1ccc(Cl)cc1,0,0,0%,0%,,,
COc1ccc2cc(C(C)C(=O)N[C@@H](CC(C)C)C(=O)O)ccc2c1 (stereo partly specified),0,0,0%,0%,,,
COc1ccc2c(c1)c(CC(=O)NCCCC[C@H](NC(=O)OCc1ccccc1)C(=O)O)c(C)n2C(=O)c1ccc(Cl)cc1,0,0,0%,0%,,,
O=C(N[C@@H](Cc1ccc(O)cc1)C(=O)O)c1ccccc1,0,0,0%,0%,,,
COc1ccc2cc(C(C)C(=O)N[C@@H](Cc3ccc(O)cc3)C(=O)NCC(=O)NCC(=O)O)ccc2c1 (stereo in doubt; 1p),0,0,0%,0%,,,
COc1ccc2cc(C(C)C(=O)N[C@@H](Cc3c[nH]c4ccccc34)C(=O)O)ccc2c1 (stereo partly specified),0,0,0%,0%,,,
NCCCC[C@H](NC(=O)c1ccccc1)C(=O)O,0,0,0%,0%,,,
COc1ccc2cc(C(C)C(=O)N[C@@H](CCC(=O)O)C(=O)O)ccc2c1 (stereo partly specified),0,0,0%,0%,,,
COc1ccc2cc(C(C)C(=O)NC(CC(C)C)C(=O)O)ccc2c1 (stereo unspecified),<1,<1,< 1%,<1%,<1,<1,<1
NCC(=O)N[C@@H](Cc1ccccc1)C(=O)Nc1ccc2ccccc2c1 (H-Gly-Phe-βNA),100,100,0%,0%,100,100,
COc1ccc2cc(C(C)C(=O)N[C@@H](CC(C)C)C(=O)NCC(=O)NCC(=O)O)ccc2c1 (stereo in doubt; 1o),0,0,0%,0%,,,
